Here are results for 4 compounds from ChEMBL document CHEMBL5620402, “Development of submicromolar 17β-HSD10 inhibitors and their in vitro and in vivo evaluation” (Eur J Med Chem, 2023).

The structures appear in SMILES notation.

What is called logD is the decadic logarithm of the distribution of all forms, ionised or not, between an organic phase and buffer at a given pH. As a reminder, the IC50 is the concentration that gives 50% inhibition. One may read the pKa as the negative logarithm of the acid dissociation constant. Usually Ki stands for the dissociation constant of the complex between target and ligand, obtained from inhibition or displacement.

The subject of series [1] is HEK293. Kind of series: Cytotoxicity against human HEK293 cells assessed as change in ATP level at 1 uM measured after 48 hrs by CellTiter-Glo assay. The series is classed as toxicity, cell-based. To be noted: hek293, 48 h. Put shortly:
(§1)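 HEK293 or SH-SY5Y cells in DMEM with 10% FBS, 2 mM glutamine and NEAA were seeded at 7,500 cells per well and grown 24 h. They were then exposed to 1 or 10 μM compound (final 1% DMSO) for 48 h. ATP was read by CellTiter-Glo luminescence after CellTox Green, normalised to 1% DMSO and 100 μM valinomycin controls. At least two experiments in tetraplicate.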

Series [2] is described as follows: PBS buffer - Octanol distribution coefficient, logD of the compound at pH 7.4 by UHPLC-DAD-MS analysis. The series is classed as physicochemical. Put shortly:
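Compound (0.25 mg) was put into 500 μL of a 1:1 water–octanol (logP) or PBS pH 7.4–octanol (logD) mixture. Samples were shaken 30 min and centrifuged 10 min at 10,000 rcf. Each phase was quantified by UHPLC-DAD-MS against calibration lines.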

Series [3] can be described thus: Aqueous solubility, logS of the compound at pH 7.4 phosphate buffer by nephelometry assay. It counts as physicochemical. Put shortly: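 Nephelometry of compound suspensions in phosphate buffer pH 7.4. Stock was 160 μg/mL, sonicated and auto-diluted over 0–160 μg/mL, with higher stocks (640 μg/mL, 2.54 mg/mL) used if needed. Wells were shaken 30 s and laser-scanned. Solubility was derived by segmental linear regression.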

Series [4] deals with T1, 3-hydroxyacyl-CoA dehydrogenase type-2 (Homo sapiens) (UniProt Q99714).
T1 sequence (whole entry): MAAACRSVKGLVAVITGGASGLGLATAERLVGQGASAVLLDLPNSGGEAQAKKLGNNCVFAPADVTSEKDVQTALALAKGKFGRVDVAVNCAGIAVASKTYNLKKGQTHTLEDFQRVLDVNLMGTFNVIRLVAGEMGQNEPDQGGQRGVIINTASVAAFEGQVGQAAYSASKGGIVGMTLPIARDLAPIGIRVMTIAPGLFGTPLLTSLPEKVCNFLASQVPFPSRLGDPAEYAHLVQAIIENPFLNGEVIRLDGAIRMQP
Kind of series: Inhibition of recombinant 17beta-HSD10 (unknown origin) expressed in Escherichia coli BL21 (DE3) assessed as residual activity at 10 uM using acetoacetyl-CoA as substrate by SAAC method relative to control. The method in brief:
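Recombinant 17β-HSD10 from E. coli BL21(DE3), 0.15 μg, was mixed with 320 μmol/L NADH in Tris-HCl pH 7.4 assay buffer. It was preincubated 5 min at 37 °C with 1 or 10 μM inhibitor or vehicle, then 320 μmol/L acetoacetyl-CoA was added. A340 was followed for 5 min. Residual activity is % of control, triplicate mean ± SD, with t-test versus control.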

Series [5] has as its target T2, Amine oxidase [flavin-containing] B (Sus scrofa, UniProt Q6PLK3).
T2 sequence (Q6PLK3 whole entry): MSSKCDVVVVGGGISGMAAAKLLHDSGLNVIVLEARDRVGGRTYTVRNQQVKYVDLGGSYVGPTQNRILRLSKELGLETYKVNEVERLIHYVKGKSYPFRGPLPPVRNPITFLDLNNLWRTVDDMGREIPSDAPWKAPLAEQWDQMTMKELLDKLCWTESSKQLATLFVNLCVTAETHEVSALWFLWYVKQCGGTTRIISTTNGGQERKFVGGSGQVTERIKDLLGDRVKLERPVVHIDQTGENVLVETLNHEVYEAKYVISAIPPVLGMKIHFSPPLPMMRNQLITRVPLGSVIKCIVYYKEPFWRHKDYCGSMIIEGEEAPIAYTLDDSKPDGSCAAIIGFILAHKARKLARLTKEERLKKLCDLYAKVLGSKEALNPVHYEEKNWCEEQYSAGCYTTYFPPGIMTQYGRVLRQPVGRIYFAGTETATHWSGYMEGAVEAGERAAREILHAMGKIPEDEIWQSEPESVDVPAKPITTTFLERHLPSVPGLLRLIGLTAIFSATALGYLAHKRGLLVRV
Kind of series: Inhibition of pig brain mitochondrial MAO-B using [14C]PEA as substrate incubated for 60 mins by liquid scintillation counting analysis. It counts as mitochondria, Mitochondria. Put shortly:
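Pig brain mitochondria were preincubated with drug at 5–7 concentrations (1–1000 μM) for 60 min at 37 °C. Radiolabelled substrate was then added: [3H]5-HT for MAO-A (20 min) or [14C]PEA for MAO-B (1 min). The aldehyde product was counted by liquid scintillation. IC50 came from four-parameter logistic fits; mean ± SE of ≥2 runs.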

The species entered for series [6] is Sus scrofa. Kind of series: Inhibition of pig brain mitochondrial Complex II and III assessed as antimycin A-sensitive rate of cytochrome c reduction upon addition of succinate by measuring activity by spectrophotometric ally method (reference value: 100 + /- 5.6%). Set-up: scale not given: the % may be the effect or the level left. To be noted: Mitochondria.

The nature of series [7]: Dissociation constant, pKa of compound using buffers of given pH (range from 3.0 to 11.5) by UV-VIS spectrophotometry. It counts as physicochemical. The method in brief: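 Compound (10 μL of 1 mg/mL) was put into 490 μL of buffers spanning pH 3.0–11.5 in 0.5-unit steps. UV spectra were scanned at 200–400 nm and 20 °C. pKa was fitted from the sigmoidal absorbance of the dissociated form versus pH.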

For series [8], the species on record is Sus scrofa. In words: Inhibition of pig brain mitochondrial Complex I assessed as rotenone-sensitive rate of the NADH oxidation by measuring activity by spectrophotometric ally method (reference value: 100 + /- 3.3%). Also noted: scale not given: the % may be the effect or the level left. To be noted: Mitochondria. The method in brief: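 Sonicated pig brain mitochondria (1 mg/mL protein) were held in 25 mM KH2PO4, 5 mM MgCl2 pH 7.2 with 2 mM KCN. They were incubated with 50 μM drug for 30 min at 30 °C. The reaction was started with coenzyme Q10 and NADH (100 μM each), and A340 was read for 5 min. The rotenone (10 μM)-insensitive background was subtracted. At least three measurements.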

For series [9], the system named is HEK293. Kind of series: Cytotoxicity against human HEK293 cells assessed as change in ATP level at 10 uM measured after 48 hrs by CellTiter-Glo assay. The conditions noted are these: hek293, 48 h. The series is classed as toxicity, cell-based. The method in brief:
as §1
In general terms: ATP-based viability assays read luminescence as a measure of living cells.

Series [10] can be described thus: Inhibition of complex I linked mitochondrial respiration in isolated pig brain mitochondria by O2k respirometry. Also noted: species or system Sus scrofa. Put shortly: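 Respirometry (Oxygraph-2k) of purified pig brain cortex mitochondria in state 3. Substrates were malate + pyruvate + ADP (Complex I) or ADP + rotenone + succinate (Complex II). One chamber was titrated with compound (10–20 concentrations, final 1.25–500 μM) and the other with DMSO; rates were expressed relative to DMSO. IC50 came from four-parameter logistic fits.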

Series [11] concerns the target T3, 3-hydroxyacyl-CoA dehydrogenase type-2 (Homo sapiens, UniProt Q99714).
T3 sequence (Q99714 whole entry): T1 sequence (whole entry)
Kind of series: Inhibition of recombinant 17beta-HSD10 (unknown origin) expressed in Escherichia coli BL21 (DE3) assessed as residual activity using acetoacetyl-CoA as substrate by SAAC method. Put shortly:
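Recombinant 17β-HSD10 from E. coli BL21(DE3), 0.15 μg, was mixed with 320 μmol/L NADH in 10 mM Tris-HCl pH 7.4 buffer (150 mM NaCl, 1 mM DTT, 0.001% Tween 20, 0.01% BSA). It was preincubated 5 min at 37 °C with inhibitor, then 320 μmol/L acetoacetyl-CoA was added. A340 was followed for 5 min. IC50 came from non-linear regression of ≥3 independent runs in triplicate; Ki was calculated from IC50 per Cer et al.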

For `COc1ccc2nc(NC(=O)Nc3ccc(O)c(C(F)(F)F)c3)sc2c1`, the Activity entry in the series with HEK293 [1] is “Non-Toxic”; in series [4] it was 13%; in the series filed under Sus scrofa [6], 52.2%; in the series filed under Sus scrofa [8], 5.3%; in the series on HEK293 [9], “Non-Toxic”. The logD in series [2] is 5.06. The logS0 in [3] is listed as -4.48. For the same compound, the results for the IC50 result in [5], in [10] and in series [11] were “Not Active”, 28000 nM and 570 nM, respectively. Also, in series [7], the pKa was 11.2. Further, in series [11], the inhibitory constant (Ki) is 440 nM.
Regarding `O=C(Nc1ccc(O)c(Cl)c1)Nc1nc2ccc(C(=O)O)cc2s1`, the Activity result was “Non-Toxic” with HEK293 [1], 17.5% in series [4], 87.7% in the series filed under Sus scrofa [8] and “Non-Toxic” in the series on HEK293 [9]. The compound also returned a logD in series [2] of 0.75. In addition, the logS0 in series [3] is reported as -4.36. The results for the IC50 in [5] (read-out: IC50), in series [10] and in series [11] were 81000 nM, 93000 nM and 310 nM, respectively. The same compound returned a pKa in series [7] of 9.75. For the same compound, the Ki in series [11] is 230 nM.
`CC(=O)Nc1ccc2nc(NC(=O)Nc3ccc(O)c(Cl)c3)sc2c1`: the Activity entry was “Non-Toxic” with HEK293 [1]; 22% in series [4]; 97.4% in the series listed under Sus scrofa [6]; 24.3% in the series filed under Sus scrofa [8]; “Non-Toxic” in the series with HEK293 [9]. Further, the logD in series [2] came out at 3.35. The logS0 in [3] is reported as -4.55. The IC50 in [5] (read-out: IC50) was 120000 nM; in [10], 36400 nM; in series [11], 340 nM. For the same compound, in series [7], the pKa came to 9.83. Also, the Ki in [11] stood at 250 nM.
On to `NC(=O)c1ccc2nc(NC(=O)Nc3ccc(O)c(Cl)c3)sc2c1`, for which the Activity result with HEK293 [1] is “Non-Toxic”; in series [4], 38.3%; in the series listed under Sus scrofa [6], 99.7%; in the series filed under Sus scrofa [8] it was 25.2%; in the series with HEK293 [9] it was “Non-Toxic”. This compound gave a logD in series [2] of 3.34. The same compound showed a logS0 in [3] of -4.78. Moreover, the IC50 in [5] (read-out: IC50) is 84000 nM; in series [10], 88000 nM; in [11] it was 840 nM. The pKa in [7] was 9.35. Also, in series [11], the Ki came to 650 nM.
